Converted amounts (≈) assume the structure as drawn.
Assays:
P388 = experiment: Cytotoxicity against mouse P388 cells; assay type: functional, cell-based
A549 = experiment: Cytotoxicity against human A549 cells; assay type: functional, cell-based
Caspase-3 = molecular target: T1, Caspase-3 (Homo sapiens, UniProt P42574); experiment: Inhibition of peptidase activity of CPP32
T1 sequence (P42574 whole entry): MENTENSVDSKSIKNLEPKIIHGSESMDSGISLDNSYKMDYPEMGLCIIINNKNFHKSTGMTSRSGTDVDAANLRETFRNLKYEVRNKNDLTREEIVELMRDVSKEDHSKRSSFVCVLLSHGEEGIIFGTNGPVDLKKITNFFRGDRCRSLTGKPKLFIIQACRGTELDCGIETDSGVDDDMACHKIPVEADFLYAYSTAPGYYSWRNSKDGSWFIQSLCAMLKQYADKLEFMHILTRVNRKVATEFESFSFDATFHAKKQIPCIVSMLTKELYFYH

[1] = Inhibition of bovine phosphatase activity of calcineurin by microtitre method; design: species or system Bos taurus
Procedure, shortened: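 Bovine calcineurin assayed together with bovine calmodulin, using p-nitrophenyl phosphate as the phosphatase substrate.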

| IC50 (Caspase-3) [µM] | IC50 [1] [µg/mL] | Structure (SMILES) | IC50 (P388) [µg/mL] | IC50 (A549) [µg/mL] |
| --- | --- | --- | --- | --- |
| 2.35 | – | CC(=O)OCC(OC(C)=O)c1c[nH]c2c1C(=N)C(Cl)=C(N)C2=O (configuration not stated) [SECOBATZELLINE A DIACETATE] | 0.01 | 0.12 |
| – | 0.55 (≈ 2.15 µM) | N=C1C(Cl)=C(N)C(=O)c2[nH]cc(C(O)CO)c21 (configuration not stated) [SECOBATZELLINE A] | 0.06 (≈ 0.235 µM) | 0.04 (≈ 0.156 µM) |
| 25.8 | – | CC(=O)OCC(OC(C)=O)c1c[nH]c2c1C(=O)C(Cl)=C(N)C2=O (configuration not stated) [SECOBATZELLINE B DIACETATE] | 3.83 | 4.68 |
| – | 2.21 (≈ 8.61 µM) | NC1=C(Cl)C(=O)c2c(C(O)CO)c[nH]c2C1=O (configuration not stated) [SECOBATZELLINE B] | 1.22 (≈ 4.75 µM) | 2.86 (≈ 11.1 µM) |

Reference: ChEMBL document CHEMBL1144101, “Secobatzellines A and B, two new enzyme inhibitors from a deep-water Caribbean sponge of the genus Batzella” (J Nat Prod, 1999)
